Experiment [1] concerns Calf thymus DNA. In words: Binding affinity to calf thymus DNA assessed as change in melting temperature after 4 hrs. To be noted: Bos taurus. The experiment is classed as nucleic-acid assay. Put shortly: (§1)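 Calf thymus DNA at a fixed 100 μM (DNAp, 50 μM bp) in pH 7.00 buffer of 10 mM NaH₂PO₄/Na₂HPO₄ and 1 mM Na₂EDTA, 1:5 ligand/DNAp ratio, DMSO ≤0.3% v/v. Mixture kept at 37 °C for the stated time, then melted while absorbance at 260 nm was monitored. Tm taken at the midpoint of the normalized profile; ΔTm = Tm(DNA+ligand) − Tm(DNA), corrected for DMSO; mean of at least three runs.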

The test system of experiment [2] is Calf thymus DNA. Briefly: Binding affinity to calf thymus DNA assessed as change in melting temperature after 18 hrs. In kind it is nucleic-acid assay. The following applies: Bos taurus. An outline of the steps:
as §1

Experiment [3] in a line: Growth inhibition of human NCI60 cells after 48 hrs by SRB assay. The experiment is classed as functional. The following applies: NCI60, 48 h; for CC50: read-out: LC50 (the source's name).
A further experiment has as its system K562. Briefly: Cytotoxicity against human K562 cells after 96 hrs by alamar blue assay. In kind it is functional, cell-based. The following applies: K562, 96 h. Put shortly: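 K562 cells kept in RPMI with 10% fetal calf serum and 2 mM glutamine, seeded at 10⁴ cells/mL. Compounds serially diluted in DMSO and added in triplicate; exposure 96 h at 37 °C, 5% CO₂. Alamar Blue (1 μM final) then added for a further 4 h; read by fluorescence emission at 580-620 nm.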
(In general: The colour change of resazurin is a common sign of viable cells or microbes.)

A word on the ΔTm: it is the shift of the melting midpoint relative to a reference. Usually GI50 stands for the concentration at which growth is held to half of that of the control. A word on the TGI: it is the concentration giving total growth inhibition. For orientation: IC50 means the midpoint of a concentration-inhibition curve. Read a low IC50 as inhibition by little substance.

On to `COc1cc2c(cc1OC)C(=O)N1C=C(c3ccc(Cl)cc3)C[C@H]1C=N2`, for which the thermal shift (ΔTm) in the experiment on Calf thymus DNA [1] was determined as 9.9 °C. Besides, the thermal shift (ΔTm) in the experiment on Calf thymus DNA [2] was 10.2 °C. Also, in experiment [3], the GI50 came to 2 nM, net growth stopped (TGI) at 70 nM and the CC50 came out at 4470 nM. Moreover, the IC50 with K562 came to 31.3 nM.

Take `COc1cc2c(cc1OC)C(=O)N1C=C(c3ccc(N(C)C)cc3)C[C@H]1C=N2`: in the experiment with Calf thymus DNA [1], the ΔTm came out at 7.6 °C. In the experiment on Calf thymus DNA [2], the ΔTm was 8 °C. Moreover, in experiment [3], the GI50 turned out to be 3 nM, the concentration for total growth inhibition (TGI) is 40 nM and the CC50 stood at 3230 nM. Moreover, inhibition in the experiment with K562 was half-maximal at 32.1 nM (IC50).

As for `COc1cc2c(cc1OC)C(=O)N1C=C(c3ccc4ccccc4c3)C[C@H]1C=N2`, the thermal shift (ΔTm) with Calf thymus DNA [1] was determined as 15.4 °C. For the same compound, the shift in melting temperature (ΔTm) with Calf thymus DNA [2] amounted to 15.7 °C. Further, in experiment [3], the GI50 was found to be 0.6 nM, net growth stopped (TGI) at 15 nM and the CC50 worked out at 400 nM. The compound also displayed an IC50 in the experiment on K562 of 45.4 nM.

Regarding `COc1cc2c(cc1OC)C(=O)N1C=C(c3ccc(SC)cc3)C[C@H]1C=N2`, the shift in melting temperature (ΔTm) in the experiment on Calf thymus DNA [1] was found to be 10.5 °C. For the same compound, the shift in melting temperature (ΔTm) in the experiment with Calf thymus DNA [2] turned out to be 10.7 °C. Further, in experiment [3], growth was halved (GI50) at 5 nM, the TGI came to 20 nM and the CC50 stood at 1440 nM. Further, it took 19 nM to reach half-maximal inhibition in the experiment with K562 (IC50).

Turning to `COc1cc2c(cc1OC)C(=O)N1C=C(c3ccc(N)cc3)C[C@H]1C=N2`, the ΔTm in the experiment with Calf thymus DNA [1] stood at 6.2 °C. Further, in the experiment on Calf thymus DNA [2], the ΔTm is 6.5 °C. For the same compound, in experiment [3], it took 2 nM to inhibit growth by half (GI50), the TGI worked out at 30 nM and the CC50 came to 4790 nM. The compound further came in with a 50% inhibitory concentration (IC50) with K562 of 14 nM.

With `COc1cc2c(cc1OC)C(=O)N1C=C(c3ccc4c(c3)OCO4)C[C@H]1C=N2`, in the experiment on Calf thymus DNA [1], the ΔTm is 10.3 °C. The ΔTm in the experiment with Calf thymus DNA [2] was 10.3 °C. Besides, in experiment [3], the GI50 was 2 nM, net growth stopped (TGI) at 30 nM and the CC50 stood at 3630 nM. The compound further gave a half-inhibitory concentration (IC50) with K562 of 0.47 nM.

As to `COc1ccc(C2=CN3C(=O)c4cc(OC)c(OC)cc4N=C[C@@H]3C2)cc1`, the shift in melting temperature (ΔTm) with Calf thymus DNA [1] worked out at 10.5 °C. For the same compound, the ΔTm in the experiment with Calf thymus DNA [2] is 10.6 °C. Besides, in experiment [3], the 50% growth inhibitory concentration (GI50) was 1 nM, the TGI is 150 nM and the CC50 was determined as 910 nM. Moreover, the concentration for half-maximal inhibition (IC50) with K562 came to 4.9 nM.

Consider `COc1cc2c(cc1OC)C(=O)N1C=C(c3c(C)cccc3C)C[C@H]1C=N2`, for which the shift in melting temperature (ΔTm) with Calf thymus DNA [1] was 0.5 °C. The thermal shift (ΔTm) in the experiment on Calf thymus DNA [2] came out at 0.5 °C. In experiment [3], it took 851 nM to inhibit growth by half (GI50), net growth stopped (TGI) at 3460 nM and the CC50 amounted to 20900 nM. For the same compound, the concentration for half-maximal inhibition (IC50) in the experiment with K562 is over 1000 nM.

On to `C/C=C/C1=CN2C(=O)c3cc(O[C@@H]4O[C@@H](C)[C@H](NC)[C@@](C)(O)[C@H]4O)c(C)c(O)c3N[C@H](O)[C@@H]2C1` [SIBIROMYCIN], for which the ΔTm in the experiment on Calf thymus DNA [1] stood at 16 °C. In the experiment with Calf thymus DNA [2], the shift in melting temperature (ΔTm) came to 16.3 °C. In experiment [3], the GI50 came to 33 nM, the TGI is 850 nM and the CC50 was 16700 nM. This compound came in with a concentration for half-maximal inhibition (IC50) with K562 of 1.4 nM.

Take `C=Cc1ccc(C2=CN3C(=O)c4cc(OC)c(OC)cc4N=C[C@@H]3C2)cc1`: the ΔTm in the experiment with Calf thymus DNA [1] was determined as 9 °C. In addition, the ΔTm in the experiment with Calf thymus DNA [2] is 9.2 °C. In experiment [3], halving of growth (GI50) required 5 nM, the total growth inhibition concentration (TGI) came to 10 nM and the CC50 amounted to 620 nM. For the same compound, the 50% inhibitory concentration (IC50) in the experiment with K562 came to 69 nM.

Take `COc1cc2c(cc1OC)C(=O)N1C=C(c3ccc(C(C)C)cc3)C[C@H]1C=N2`: the shift in melting temperature (ΔTm) with Calf thymus DNA [1] is 6.7 °C. In addition, in the experiment with Calf thymus DNA [2], the ΔTm amounted to 6.9 °C. Moreover, in experiment [3], the GI50 is 4 nM, the concentration for total growth inhibition (TGI) was 60 nM and the CC50 came out at 4460 nM. In the experiment with K562, this compound had an IC50 of 115 nM.

In the case of `COc1cc2c(cc1OC)C(=O)N1C=C(c3cc4ccccc4s3)C[C@H]1C=N2`, in experiment [3], the GI50 is 5 nM, net growth stopped (TGI) at 90 nM and the CC50 worked out at 540 nM. Further, 26.7 nM corresponded to half-maximal inhibition in the experiment with K562 (IC50).

On to `COc1cc2c(cc1OC)C(=O)N1C=C(/C=C/c3ccc(C(F)(F)F)cc3)C[C@H]1C=N2`, for which, in experiment [3], growth was halved (GI50) at 3 nM, the TGI is 20 nM and the CC50 came out at 1100 nM. The same compound showed a half-inhibitory concentration (IC50) with K562 of 31.2 nM.

For the compound `COc1cc2c(cc1OC)C(=O)N1C=C(c3cccc(Cl)c3)C[C@H]1C=N2`, in experiment [3], growth was halved (GI50) at 17 nM, net growth stopped (TGI) at 100 nM and the CC50 was found to be 540 nM. Further, the midpoint of inhibition in the experiment on K562, the IC50, lay at 19.4 nM.

On to `COC(=O)c1cccc(C2=CN3C(=O)c4cc(OC)c(OC)cc4N=C[C@@H]3C2)c1`, for which, in experiment [3], the GI50 worked out at 5 nM, total growth inhibition (TGI) required 40 nM and the CC50 amounted to 7580 nM. This compound also showed an IC50 in the experiment with K562 of 12.4 nM.

Turning to `COc1cc2c(cc1OC)C(=O)N1C=C(c3cccc4c3sc3ccccc34)C[C@H]1C=N2`, in experiment [3], the 50% growth inhibitory concentration (GI50) amounted to 25 nM, the TGI was found to be 220 nM and the CC50 was determined as 5370 nM. Further, the half-maximal inhibitory concentration (IC50) in the experiment with K562 is 163 nM.

Regarding `COc1cc2c(cc1OC)C(=O)N1C=C(c3ccccc3C(F)(F)F)C[C@H]1C=N2`, in experiment [3], the GI50 stood at 16 nM, net growth stopped (TGI) at 160 nM and the CC50 is 4360 nM. In addition, in the experiment on K562, the half-maximal inhibitory concentration (IC50) was 258 nM.

As to `COc1cc2c(cc1OC)C(=O)N1C=C(c3ccc(C(=O)NCCN(C)C)cc3)C[C@H]1C=N2`, in experiment [3], the 50% growth inhibitory concentration (GI50) came to 19 nM, the concentration for total growth inhibition (TGI) stood at 90 nM and the CC50 came to 3890 nM. The IC50 with K562 is 114 nM.

In the case of `COc1cc2c(cc1OC)C(=O)N1C=C(c3cccc(C(=O)NCCCN(C)C)c3)C[C@H]1C=N2`, in experiment [3], the 50% growth inhibitory concentration (GI50) is 102 nM, the TGI came out at 850 nM and the CC50 was 14100 nM. This compound also displayed a half-inhibitory concentration (IC50) in the experiment with K562 of 273 nM.

Consider `COc1cc2c(cc1OC)C(=O)N1C=C(/C=C/c3ccccc3)C[C@H]1C=N2`, for which, in experiment [3], the 50% growth inhibitory concentration (GI50) came to 4 nM, the total growth inhibition concentration (TGI) was found to be 20 nM and the CC50 worked out at 1580 nM. Moreover, in the experiment with K562, half-maximal inhibition (IC50) required 0.1 nM.

Take `COc1cc2c(cc1OC)C(=O)N1C=C(c3ccc4ccccc4c3)C[C@H]1[C@H](S(=O)(=O)O)N2`: in experiment [3], it took 2 nM to inhibit growth by half (GI50), net growth stopped (TGI) at 20 nM and the CC50 was found to be 45.4 nM. Besides, in the experiment with K562, the IC50 was 1.8 nM.

As for `COc1cc2c(cc1OC)C(=O)N1C=C(c3ccc(C(=O)NCCCN(C)C)cc3)C[C@H]1C=N2`, in experiment [3], it took 58 nM to inhibit growth by half (GI50), the TGI worked out at 830 nM and the CC50 was 35500 nM. This compound also had a half-maximal inhibitory concentration (IC50) with K562 of 165 nM.

`COc1cc2c(cc1OC)C(=O)N1C=C(c3ccc4[nH]ccc4c3)C[C@H]1C=N2`: in experiment [3], the GI50 worked out at 5 nM, the TGI was 40 nM and the CC50 came out at 7080 nM. The compound further showed an IC50 with K562 of 12.6 nM.

For `COc1cccc(C2=CN3C(=O)c4cc(OC)c(OC)cc4N[C@@H](S(=O)(=O)O)[C@@H]3C2)c1`, in experiment [3], the GI50 amounted to 5 nM, the TGI came to 70 nM and the CC50 came out at 0.4 nM. The IC50 in the experiment on K562 was 7.1 nM.

For `COc1cc2c(cc1OC)C(=O)N1C=C(c3ccc([N+](=O)[O-])cc3)C[C@H]1C=N2`, in experiment [3], the GI50 was 4 nM, the TGI stood at 70 nM and the CC50 came out at 6920 nM. For the same compound, the IC50 with K562 was found to be 13.1 nM.

Consider `COc1ccc([C@H]2C[C@H]3C=Nc4cc(OC)c(OC)cc4C(=O)N3C2)cc1`, for which, in experiment [3], it took 9770 nM to inhibit growth by half (GI50), net growth stopped (TGI) at 43600 nM and the CC50 worked out at 91200 nM. Besides, the half-inhibitory concentration (IC50) in the experiment on K562 is over 1000 nM.

As for `COc1cc2c(cc1OC)C(=O)N1C=C(c3cccc(F)c3)C[C@H]1C=N2`, in experiment [3], it took 3 nM to inhibit growth by half (GI50), the concentration for total growth inhibition (TGI) was 50 nM and the CC50 was 16600 nM. The same compound registered a half-maximal inhibitory concentration (IC50) with K562 of 6.4 nM.
